{
  "source": "ChEMBL document CHEMBL3997850",
  "about": "(ACS Med Chem Lett, 2017)",
  "key": {"[1]": {"biological_target": "T1, Nuclear receptor subfamily 1 group I member 2 (Homo sapiens, UniProt O75469)", "T1 sequence (O75469 whole entry)": "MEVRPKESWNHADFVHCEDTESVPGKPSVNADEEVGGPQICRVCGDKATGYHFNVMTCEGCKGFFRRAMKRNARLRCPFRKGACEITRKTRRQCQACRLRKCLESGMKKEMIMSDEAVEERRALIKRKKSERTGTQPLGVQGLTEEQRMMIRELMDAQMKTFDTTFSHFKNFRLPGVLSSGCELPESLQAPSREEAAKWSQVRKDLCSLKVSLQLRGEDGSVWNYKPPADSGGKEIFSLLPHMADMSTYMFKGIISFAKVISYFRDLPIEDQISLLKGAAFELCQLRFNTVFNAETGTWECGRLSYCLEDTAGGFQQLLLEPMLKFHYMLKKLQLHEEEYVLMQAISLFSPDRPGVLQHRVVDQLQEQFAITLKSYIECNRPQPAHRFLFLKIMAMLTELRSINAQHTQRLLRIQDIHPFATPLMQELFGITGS", "assay": "Induction of PXR (unknown origin) expressed in human HepG2 cells after 24 hrs by dual-glo luciferase reporter gene assay", "type": "ADME, cell-based", "how_it_was_run": "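HepG2 cells transfected with human or rat PXR/CYP3A4 reporter, grown 24 h in phenol-red-free MEM with 2 mM L-glutamine and 10% charcoal-stripped FBS at 37 °C, 5% CO2. Compound added at 10 µM final with 0.6% DMSO for 24 h. Dual-Glo firefly then Renilla luminescence read; firefly/Renilla ratio normalized to control-compound wells as % induction.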"}, "Cynomolgus monkey": {"tested_on": "Cynomolgus monkey", "assay": "AUC in cynomolgus monkey at 4 mg/kg, iv or 10 mg/kg, po by LC/MS/MS analysis", "type": "ADME, organism-based, Macaca fascicularis", "settings": "in vivo; call rule not given here", "how_it_was_run": "(§1)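 Male cynomolgus monkeys given 4 mg/kg IV (5% DMAC, 40% propylene glycol in saline) or 10 mg/kg orally (0.5% methylcellulose). EDTA plasma collected pre-dose through 24 h. Acetonitrile protein precipitation, then LC/MS/MS quantification, linear 2–10000 nM. PK parameters by standard non-compartmental methods.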"}, "[2]": {"assay": "Half life in rat at 5 mg/kg, po by LC/MS/MS analysis", "type": "ADME, organism-based", "settings": "in vivo", "how_it_was_run": "(§2)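 Male rats, 5 mg/kg IV in 10% DMAC/saline or 5 mg/kg oral in 0.5% aqueous methylcellulose. Plasma (EDTA) sampled pre-dose to 24 h. Quantified by acetonitrile precipitation and LC/MS/MS (2–10000 nM range, 0.1 mL). Non-compartmental analysis of concentration–time data.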"}, "[3]": {"assay": "Half life in cynomolgus monkey at 10 mg/kg, po by LC/MS/MS analysis", "type": "ADME, organism-based, Macaca fascicularis", "settings": "in vivo", "how_it_was_run": "as §1"}, "[4]": {"assay": "AUC in mouse CT26 cells allografted immunocompetent Balb/c mouse model at 30 mg/kg, po by LC/MS/MS analysis", "type": "ADME, organism-based", "settings": "in vivo"}, "Cytochrome P450 1A2": {"biological_target": "T2, Cytochrome P450 1A2 (Homo sapiens, UniProt P05177)", "T2 sequence (P05177 whole entry)": "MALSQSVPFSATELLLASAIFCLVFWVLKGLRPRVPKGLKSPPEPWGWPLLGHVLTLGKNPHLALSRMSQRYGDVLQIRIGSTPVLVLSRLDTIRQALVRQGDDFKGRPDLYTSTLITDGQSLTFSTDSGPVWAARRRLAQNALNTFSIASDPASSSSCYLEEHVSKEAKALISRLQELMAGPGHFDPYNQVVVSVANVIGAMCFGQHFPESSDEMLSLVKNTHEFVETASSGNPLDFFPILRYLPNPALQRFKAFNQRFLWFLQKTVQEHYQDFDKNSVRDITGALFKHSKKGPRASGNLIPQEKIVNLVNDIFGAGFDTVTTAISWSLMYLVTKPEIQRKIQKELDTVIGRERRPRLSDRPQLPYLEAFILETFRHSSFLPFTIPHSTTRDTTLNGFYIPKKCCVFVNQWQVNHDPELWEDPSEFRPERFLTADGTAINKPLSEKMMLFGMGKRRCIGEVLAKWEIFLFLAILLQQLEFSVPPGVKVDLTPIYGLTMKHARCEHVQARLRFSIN", "assay": "Inhibition of recombinant human CYP1A2 assessed as decrease in hydroxylation of 7-benzyloxy-4-trifluoromethyl-coumarin by fluorescence assay", "type": "ADME", "settings": "recombinant enzyme", "how_it_was_run": "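Recombinant human CYP1A2 or CYP3A4 with 7-benzyloxy-4-trifluoromethyl-coumarin at Km concentration; hydroxylation read by fluorescence. Inhibitor tested at 0–25 µM.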"}, "Cytochrome P450 2D6": {"biological_target": "Cytochrome P450 2D6 (Homo sapiens, UniProt P10635)", "sequence (P10635 whole entry)": "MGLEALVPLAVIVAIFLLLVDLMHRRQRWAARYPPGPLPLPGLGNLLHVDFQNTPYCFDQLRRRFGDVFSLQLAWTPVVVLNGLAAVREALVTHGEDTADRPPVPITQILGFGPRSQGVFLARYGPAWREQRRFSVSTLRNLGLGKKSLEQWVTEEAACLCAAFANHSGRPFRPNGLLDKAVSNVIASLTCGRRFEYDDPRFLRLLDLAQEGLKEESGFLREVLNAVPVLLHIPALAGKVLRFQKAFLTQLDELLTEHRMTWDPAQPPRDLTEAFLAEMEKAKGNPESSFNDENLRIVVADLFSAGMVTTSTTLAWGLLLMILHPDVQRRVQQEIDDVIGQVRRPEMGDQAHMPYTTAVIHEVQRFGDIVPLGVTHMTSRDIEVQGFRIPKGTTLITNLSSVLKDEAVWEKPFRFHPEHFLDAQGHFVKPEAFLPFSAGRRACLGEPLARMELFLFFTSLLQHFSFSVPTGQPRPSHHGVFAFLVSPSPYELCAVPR", "assay": "Inhibition of recombinant human CYP2D6 assessed as decrease in hydroxylation of 7-methoxy-4-methylcoumarin by fluorimetric method", "type": "ADME", "settings": "recombinant enzyme", "how_it_was_run": "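Recombinant human isozymes with substrate at Km concentration: CYP2C9 with 7-methoxy-4-(trifluoromethyl)coumarin, CYP2D6 with 7-methoxy-4-methylcoumarin. Hydroxylation read fluorimetrically, inhibitor 0–25 µM.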"}, "[5]": {"assay": "Clearance in beagle dog at 5 mg/kg, iv or 10 mg/kg, po by LC/MS/MS analysis", "type": "ADME, organism-based, Canis lupus familiaris", "settings": "in vivo", "how_it_was_run": "(§3)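 Male beagle dogs dosed 5 mg/kg IV in 10% DMAC in saline or 10 mg/kg oral in 5% DMAC in 0.5% methylcellulose. EDTA blood taken from pre-dose to 24 h and spun to plasma. Plasma proteins precipitated with acetonitrile, then LC/MS/MS (linear 2–10000 nM, 0.1 mL plasma). Parameters derived by non-compartmental analysis.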"}, "[6]": {"assay": "Volume of distribution at steady state in rat at 5 mg/kg, iv or 5 mg/kg, po by LC/MS/MS analysis", "type": "ADME, organism-based", "settings": "in vivo, read-out: Vdss", "how_it_was_run": "as §2"}, "[7]": {"assay": "Half life in beagle dog at 10 mg/kg, po by LC/MS/MS analysis", "type": "ADME, organism-based, Canis lupus familiaris", "settings": "in vivo", "how_it_was_run": "as §3"}, "Mus musculus": {"tested_on": "Mus musculus", "assay": "Toxicity in mouse up to 2000 mg/kg/day after 28 days by clinical pathology test", "type": "organism-based", "settings": "in vivo, 672 h"}, "Canis familiaris": {"tested_on": "Canis familiaris", "assay": "Toxicity in dog assessed as change in body weight up to 500 mg/kg/day after 28 days", "type": "organism-based, Canis lupus familiaris", "settings": "in vivo, 672 h"}},
  "data": [
    {"smiles": "NS(=O)(=O)NCCNc1nonc1C(=NO)Nc1ccc(F)c(Br)c1", "note": "[EPACADOSTAT]", "values": [
      {"measurement": "Activity", "setting": "[1]", "result": "Not Active"},
      {"measurement": "AUC", "setting": "Cynomolgus monkey", "result": 9.3, "unit": "µM·h"},
      {"measurement": "half-life", "setting": "[2]", "result": 2.2, "unit": "h"},
      {"measurement": "half-life", "setting": "[3]", "result": 2.7, "unit": "h"},
      {"measurement": "AUC", "setting": "[4]", "result": 15, "unit": "µM·h"},
      {"measurement": "inhibition (INH)", "setting": "Cytochrome P450 1A2", "result": "Not Active"},
      {"measurement": "inhibition (INH)", "setting": "Cytochrome P450 2D6", "result": "Not Active"},
      {"measurement": "clearance", "setting": "[5]", "result": 8.33, "unit": "mL/min/kg"},
      {"measurement": "Vd", "setting": "[6]", "result": 2, "unit": "L/kg"},
      {"measurement": "half-life", "setting": "[7]", "result": 4.9, "unit": "h"},
      {"measurement": "Activity", "setting": "Mus musculus", "result": "Non-Toxic"},
      {"measurement": "Activity", "setting": "Canis familiaris", "result": "Non-Toxic"}
    ]}
  ]
}
